The source made the active and inactive calls. The calls are words filed in the database; no cut-off is given here.
How the values were obtained:
[1] = biological target: 5-hydroxytryptamine receptor 2A (Homo sapiens, UniProt P28223); assay: Inhibition of serotonin 5-HT2A receptor (unknown origin) at 1 uM
[2] = biological target: 5-hydroxytryptamine receptor 2B (Homo sapiens, UniProt P41595); assay: Inhibition of serotonin 5-HT2B receptor (unknown origin) at 1 uM
[3] = biological target: 5-hydroxytryptamine receptor 1B (Homo sapiens) (UniProt P28222); assay: Inhibition of serotonin 5-HT1B receptor (unknown origin) at 1 uM
Chain of 5-hydroxytryptamine receptor 1B (Homo sapiens) (P28222 whole entry): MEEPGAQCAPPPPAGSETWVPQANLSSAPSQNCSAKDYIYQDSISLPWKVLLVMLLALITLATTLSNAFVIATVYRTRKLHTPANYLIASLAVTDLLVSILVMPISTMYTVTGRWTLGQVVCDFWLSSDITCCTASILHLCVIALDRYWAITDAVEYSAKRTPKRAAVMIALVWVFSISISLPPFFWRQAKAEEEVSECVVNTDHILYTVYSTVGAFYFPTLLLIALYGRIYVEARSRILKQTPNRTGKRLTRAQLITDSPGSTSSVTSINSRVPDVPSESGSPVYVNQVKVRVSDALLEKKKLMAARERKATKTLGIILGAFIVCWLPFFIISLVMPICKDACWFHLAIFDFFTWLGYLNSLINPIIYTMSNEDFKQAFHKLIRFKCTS

[4] = biological target: 5-hydroxytryptamine receptor 1D (Homo sapiens, UniProt P28221); assay: Inhibition of serotonin 5-HT1D receptor (unknown origin) at 1 uM
Chain of 5-hydroxytryptamine receptor 1D (P28221 whole entry): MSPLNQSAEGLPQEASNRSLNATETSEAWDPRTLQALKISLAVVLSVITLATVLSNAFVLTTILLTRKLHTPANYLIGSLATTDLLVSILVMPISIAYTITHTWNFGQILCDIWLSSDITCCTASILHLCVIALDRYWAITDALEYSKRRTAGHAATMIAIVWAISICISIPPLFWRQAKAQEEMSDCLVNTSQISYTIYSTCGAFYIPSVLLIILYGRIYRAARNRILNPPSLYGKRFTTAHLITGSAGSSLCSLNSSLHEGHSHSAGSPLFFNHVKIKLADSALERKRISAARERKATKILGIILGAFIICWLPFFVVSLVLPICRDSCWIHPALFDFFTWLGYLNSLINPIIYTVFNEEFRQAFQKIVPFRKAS

[5] = biological target: T1, 5-hydroxytryptamine receptor 1A (Homo sapiens) (UniProt P08908); assay: Inhibition of serotonin 5-HT1A receptor (unknown origin) at 1 uM
T1 sequence (whole entry): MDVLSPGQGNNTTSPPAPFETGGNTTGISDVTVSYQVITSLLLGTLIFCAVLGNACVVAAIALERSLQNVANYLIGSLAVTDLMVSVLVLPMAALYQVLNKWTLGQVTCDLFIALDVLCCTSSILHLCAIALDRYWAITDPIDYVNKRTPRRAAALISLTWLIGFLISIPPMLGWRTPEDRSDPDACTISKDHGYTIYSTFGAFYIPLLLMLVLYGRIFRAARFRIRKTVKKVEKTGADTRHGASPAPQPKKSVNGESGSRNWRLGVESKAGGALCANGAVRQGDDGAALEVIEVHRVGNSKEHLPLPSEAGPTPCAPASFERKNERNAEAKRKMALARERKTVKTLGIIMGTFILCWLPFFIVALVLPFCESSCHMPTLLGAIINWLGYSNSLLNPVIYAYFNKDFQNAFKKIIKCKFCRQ

[6] = Oral bioavailability in beagle dog at 2 mg/kg; format: ADME, organism-based, Canis lupus familiaris; settings: in vivo
[7] = Half life in beagle dog at 2 mg/kg, po; format: ADME, organism-based, Canis lupus familiaris; set-up: dose 2 mg/kg, route oral; settings: in vivo
[8] = AUC (0 to t) in beagle dog at 2 mg/kg, po; format: ADME, organism-based, Canis lupus familiaris; set-up: dose 2 mg/kg, route oral; settings: plasma
[9] = Cmax in beagle dog at 2 mg/kg, po; format: ADME, organism-based, Canis lupus familiaris; set-up: dose 2 mg/kg, route oral; settings: in vivo
[10] = Oral bioavailability in Sprague-Dawley rat at 5 mg/kg; format: ADME, organism-based; settings: in vivo
[11] = Half life in Sprague-Dawley rat at 5 mg/kg, po; format: ADME, organism-based; set-up: dose 5 mg/kg, route oral; settings: in vivo
[12] = Cmax in Sprague-Dawley rat at 5 mg/kg, po; format: ADME, organism-based; set-up: dose 5 mg/kg, route oral; settings: in vivo
[13] = AUC (0 to t) in Sprague-Dawley rat at 5 mg/kg, po; format: ADME, organism-based; set-up: dose 5 mg/kg, route oral; settings: plasma
[14] = Half life in rat liver micrososmes; format: ADME, Microsome; settings: liver microsomes
[15] = biological target: T2, 5-hydroxytryptamine receptor 3A (Homo sapiens, UniProt P46098); assay: Binding affinity to human recombinant 5HT3 receptor
T2 sequence (P46098 whole entry): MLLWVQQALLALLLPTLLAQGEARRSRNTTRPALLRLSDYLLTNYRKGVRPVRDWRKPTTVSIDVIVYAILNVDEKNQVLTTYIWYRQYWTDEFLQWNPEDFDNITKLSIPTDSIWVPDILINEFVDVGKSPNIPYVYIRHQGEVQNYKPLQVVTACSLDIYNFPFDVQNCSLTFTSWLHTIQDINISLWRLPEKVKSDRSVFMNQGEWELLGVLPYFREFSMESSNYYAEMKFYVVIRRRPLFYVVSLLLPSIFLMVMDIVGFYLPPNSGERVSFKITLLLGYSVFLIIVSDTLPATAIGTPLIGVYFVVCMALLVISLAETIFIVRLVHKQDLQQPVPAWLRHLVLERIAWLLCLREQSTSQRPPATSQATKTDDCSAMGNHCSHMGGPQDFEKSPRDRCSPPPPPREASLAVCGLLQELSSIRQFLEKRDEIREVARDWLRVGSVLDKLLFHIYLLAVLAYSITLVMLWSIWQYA

[16] = Permeability across human Caco2 cells; format: ADME, cell-based; settings: Caco-2, read-out: Kp
[17] = biological target: 5-hydroxytryptamine receptor 4 (Homo sapiens, UniProt Q13639); assay: Agonist activity at human recombinant 5HT4 receptor assessed as cAMP accumulation relative to 5-HT; format: functional
Chain of 5-hydroxytryptamine receptor 4 (Q13639 whole entry): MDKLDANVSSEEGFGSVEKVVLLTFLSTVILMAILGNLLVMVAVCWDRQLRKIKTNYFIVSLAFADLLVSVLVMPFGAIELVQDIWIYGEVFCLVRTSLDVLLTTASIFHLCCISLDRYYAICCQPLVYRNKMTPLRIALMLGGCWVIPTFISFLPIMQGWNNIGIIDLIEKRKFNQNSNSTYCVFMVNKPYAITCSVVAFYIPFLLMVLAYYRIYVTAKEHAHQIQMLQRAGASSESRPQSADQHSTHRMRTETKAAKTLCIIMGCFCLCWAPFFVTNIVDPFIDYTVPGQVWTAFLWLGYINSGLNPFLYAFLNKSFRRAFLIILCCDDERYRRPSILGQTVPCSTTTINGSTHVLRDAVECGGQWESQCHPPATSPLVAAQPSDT
In short: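 cAMP accumulation in cells expressing human recombinant 5-HT4 receptor, reported as pEC50 with intrinsic activity as % of the maximum response achieved by 5-HT.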

Rattus norvegicus [18] = assay: Agonist activity at 5HT4 receptor in ID dosed rat assessed as dose required to cause esophageal relaxation of 0.1 mm; format: functional
In short: (§1)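 Anesthetized rats dosed intraduodenally over about 0.01–10 mg/kg. Esophageal relaxation was tracked by digital sonomicrometry as the change in inter-crystal distance (mm), n = 4–6. An ED50 was derived from the dose–response, and the dose giving a 0.1 mm relaxation response was calculated.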

[19] = Elimination half life in healthy human; format: ADME, organism-based; settings: in vivo, read-out: beta t1/2 (converted)
Rattus norvegicus [20] = assay: Induction of 5-HT4 receptor-mediated esophageal relaxation in ID dosed rat; format: functional; in short: as §1
Cavia porcellus = assay: Prokinetic activity at guinea pig colonic transit model assessed as reduction in time taken for excretion of first pellet at 0.03 mg/kg, sc by carmine red dye-based assay relative to vehicle-treated control; format: functional; set-up: scale not given: the % may be the effect or the level left; settings: route subcutaneous
In short: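 Conscious guinea pigs given sc doses of 0.03, 0.3 or 3 mg/kg or vehicle (2 mL/kg), n = 9–22 per group. Colonic transit was measured as time to excretion of the first fecal pellet containing carmine red dye marker. Compared with vehicle by ANOVA with Dunnett's post-hoc test, p < 0.05.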

[21] = Cardiotoxicity in human coronary artery assessed as coronary artery constriction; format: toxicity, tissue-based
[22] = Cardiotoxicity in pig coronary artery assessed as coronary artery constriction; format: toxicity, tissue-based, Sus scrofa
[23] = Cardiotoxicity in dog coronary artery assessed as coronary artery constriction; format: toxicity, tissue-based, Canis lupus familiaris
[24] = biological target: 5-hydroxytryptamine receptor 6 (Homo sapiens) (UniProt P50406); assay: Inhibition of serotonin 5-HT6 receptor (unknown origin) at 1 uM
Chain of 5-hydroxytryptamine receptor 6 (Homo sapiens) (P50406 whole entry): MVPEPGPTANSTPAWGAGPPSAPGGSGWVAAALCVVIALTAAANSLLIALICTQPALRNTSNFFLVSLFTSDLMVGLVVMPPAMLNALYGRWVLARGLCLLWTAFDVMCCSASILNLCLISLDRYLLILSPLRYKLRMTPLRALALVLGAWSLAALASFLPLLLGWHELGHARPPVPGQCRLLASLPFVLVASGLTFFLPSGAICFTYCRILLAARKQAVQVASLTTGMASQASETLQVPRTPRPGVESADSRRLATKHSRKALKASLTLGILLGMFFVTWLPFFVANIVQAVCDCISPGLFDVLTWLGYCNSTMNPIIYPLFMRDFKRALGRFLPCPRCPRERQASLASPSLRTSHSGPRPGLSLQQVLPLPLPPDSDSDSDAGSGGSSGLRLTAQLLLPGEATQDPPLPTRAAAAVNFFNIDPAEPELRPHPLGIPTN

[25] = biological target: 5-hydroxytryptamine receptor 7 (Homo sapiens, UniProt P34969); assay: Inhibition of serotonin 5-HT7 receptor (unknown origin) at 1 uM
Chain of 5-hydroxytryptamine receptor 7 (P34969 whole entry): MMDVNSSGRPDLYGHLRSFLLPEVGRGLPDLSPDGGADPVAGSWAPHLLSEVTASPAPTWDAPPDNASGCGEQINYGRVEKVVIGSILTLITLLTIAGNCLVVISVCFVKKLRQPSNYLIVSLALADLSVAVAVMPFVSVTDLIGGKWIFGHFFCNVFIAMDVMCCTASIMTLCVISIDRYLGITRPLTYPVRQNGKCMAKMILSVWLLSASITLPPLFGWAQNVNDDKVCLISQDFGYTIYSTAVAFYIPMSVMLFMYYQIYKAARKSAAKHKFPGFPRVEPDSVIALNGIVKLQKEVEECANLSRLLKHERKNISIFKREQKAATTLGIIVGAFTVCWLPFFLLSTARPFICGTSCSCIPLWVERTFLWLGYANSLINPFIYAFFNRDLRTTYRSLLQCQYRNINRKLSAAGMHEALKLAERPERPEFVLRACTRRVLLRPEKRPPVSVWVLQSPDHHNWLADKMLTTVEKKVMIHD

[26] = biological target: 5-hydroxytryptamine receptor 5A (Homo sapiens) (UniProt P47898); assay: Inhibition of serotonin 5-HT5A receptor (unknown origin) at 1 uM
Chain of 5-hydroxytryptamine receptor 5A (Homo sapiens) (P47898 whole entry): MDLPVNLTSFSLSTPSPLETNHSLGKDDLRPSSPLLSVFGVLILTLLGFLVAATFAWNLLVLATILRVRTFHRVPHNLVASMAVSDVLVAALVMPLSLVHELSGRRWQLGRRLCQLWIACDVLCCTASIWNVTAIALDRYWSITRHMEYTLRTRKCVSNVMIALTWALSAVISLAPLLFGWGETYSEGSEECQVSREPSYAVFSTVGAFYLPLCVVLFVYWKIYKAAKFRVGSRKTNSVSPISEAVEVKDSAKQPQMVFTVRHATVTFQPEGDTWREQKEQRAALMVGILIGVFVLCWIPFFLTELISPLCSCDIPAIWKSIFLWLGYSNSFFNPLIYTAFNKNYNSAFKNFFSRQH

[27] = biological target: T3, 5-hydroxytryptamine receptor 2C (Homo sapiens) (UniProt P28335); assay: Inhibition of serotonin 5-HT2C receptor (unknown origin) at 1 uM
T3 sequence (whole entry): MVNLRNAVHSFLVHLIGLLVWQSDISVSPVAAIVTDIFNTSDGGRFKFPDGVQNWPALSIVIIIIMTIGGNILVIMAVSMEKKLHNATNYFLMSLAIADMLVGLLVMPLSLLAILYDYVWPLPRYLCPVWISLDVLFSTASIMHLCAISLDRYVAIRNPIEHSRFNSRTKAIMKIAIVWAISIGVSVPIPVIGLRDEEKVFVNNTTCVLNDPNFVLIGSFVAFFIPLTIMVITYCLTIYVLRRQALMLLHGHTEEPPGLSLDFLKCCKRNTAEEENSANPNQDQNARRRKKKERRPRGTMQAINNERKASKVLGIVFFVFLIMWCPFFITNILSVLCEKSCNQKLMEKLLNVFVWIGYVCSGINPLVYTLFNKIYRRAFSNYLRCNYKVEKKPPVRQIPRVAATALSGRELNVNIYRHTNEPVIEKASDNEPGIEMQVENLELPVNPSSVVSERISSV

[28] = biological target: T4, 5-hydroxytryptamine receptor 3A (Homo sapiens) (UniProt P46098); assay: Inhibition of serotonin 5-HT3A receptor (unknown origin) at 1 uM
T4 sequence (whole entry): T2 sequence (P46098 whole entry)

[29] = biological target: 5-hydroxytryptamine receptor 4 (Cavia porcellus) (UniProt O70528)
Chain of 5-hydroxytryptamine receptor 4 (Cavia porcellus) (O70528 whole entry): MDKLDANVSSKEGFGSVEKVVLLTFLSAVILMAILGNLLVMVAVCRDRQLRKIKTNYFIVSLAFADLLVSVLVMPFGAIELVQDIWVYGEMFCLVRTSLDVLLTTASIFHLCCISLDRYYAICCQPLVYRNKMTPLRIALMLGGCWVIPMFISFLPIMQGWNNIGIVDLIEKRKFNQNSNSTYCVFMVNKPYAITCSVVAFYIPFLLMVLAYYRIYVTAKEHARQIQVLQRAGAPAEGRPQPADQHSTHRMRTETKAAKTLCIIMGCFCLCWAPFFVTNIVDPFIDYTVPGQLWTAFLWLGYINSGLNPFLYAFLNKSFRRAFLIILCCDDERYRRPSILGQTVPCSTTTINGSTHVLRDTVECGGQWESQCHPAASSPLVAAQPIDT

Homo sapiens = species on record: Homo sapiens; assay: Increase in bowel movements in healthy human at 0.1 to 20 mg after 24 hrs relative to placebo

Chain of 5-hydroxytryptamine receptor 2B (P41595 whole entry): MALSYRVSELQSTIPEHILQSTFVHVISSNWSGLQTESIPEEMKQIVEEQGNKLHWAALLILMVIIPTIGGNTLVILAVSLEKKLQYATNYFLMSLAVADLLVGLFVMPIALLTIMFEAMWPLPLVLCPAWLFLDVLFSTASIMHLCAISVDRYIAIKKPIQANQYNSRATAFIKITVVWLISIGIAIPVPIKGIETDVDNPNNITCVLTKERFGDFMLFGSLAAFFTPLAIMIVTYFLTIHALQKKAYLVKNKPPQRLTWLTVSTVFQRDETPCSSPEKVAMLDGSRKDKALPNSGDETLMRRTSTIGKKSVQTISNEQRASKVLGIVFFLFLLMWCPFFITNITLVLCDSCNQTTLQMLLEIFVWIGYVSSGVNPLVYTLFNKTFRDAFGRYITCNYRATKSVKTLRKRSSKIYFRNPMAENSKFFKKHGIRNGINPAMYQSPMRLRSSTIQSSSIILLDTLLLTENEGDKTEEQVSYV
Chain of 5-hydroxytryptamine receptor 2A (P28223 whole entry): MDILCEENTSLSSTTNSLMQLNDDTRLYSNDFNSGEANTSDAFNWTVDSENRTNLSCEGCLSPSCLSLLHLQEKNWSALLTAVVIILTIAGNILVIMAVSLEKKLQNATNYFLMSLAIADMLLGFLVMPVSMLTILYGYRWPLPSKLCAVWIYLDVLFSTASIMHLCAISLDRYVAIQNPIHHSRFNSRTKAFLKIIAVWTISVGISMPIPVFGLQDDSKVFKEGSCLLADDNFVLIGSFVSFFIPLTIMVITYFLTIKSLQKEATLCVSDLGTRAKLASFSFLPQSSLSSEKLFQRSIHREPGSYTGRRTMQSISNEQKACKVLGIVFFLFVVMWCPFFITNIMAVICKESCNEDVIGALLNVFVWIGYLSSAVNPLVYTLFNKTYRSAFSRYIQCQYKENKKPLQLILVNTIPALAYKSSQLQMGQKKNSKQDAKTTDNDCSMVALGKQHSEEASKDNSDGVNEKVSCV

- inhibition [1]: < 50%
- inhibition [2]: < 50%
- inhibition [3]: < 50%
- inhibition [4]: < 50%
- inhibition [5]: < 50%
- bioavailability [6]: 63%
- half-life [7]: 3.5 h
- AUC(0-t) [8]: 2280 ng·h/mL
- Cmax [9]: 464 ng/mL
- bioavailability [10]: 77%
- half-life [11]: 1.6 h
- Cmax [12]: 818 ng/mL
- AUC(0-t) [13]: 1240 ng·h/mL
- half-life [14]: 1.43 h
- Ki [15]: 100 µM
- Papp [16]: 54 ×10⁻⁶ cm/s
- Intrinsic activity [17]: 83%
- half-life [19]: 12 h
- Activity (Rattus norvegicus [20]): Dose-dependent effect
- inhibition [24]: < 50%
- inhibition [25]: < 50%
- inhibition [26]: < 50%
- inhibition [27]: < 50%
- inhibition [28]: < 50%
- pKb(app) [29]: 9.3
Structure (SMILES): COC(=O)N1CCC(CN2CCC(CNC(=O)c3cccc4[nH]c(C(C)C)nc34)CC2)CC1
- Activity (Rattus norvegicus [18]): 0.23 mg/kg
- ED50 (Rattus norvegicus [20]): 0.15 mg/kg
- Activity (Cavia porcellus): 40%
- Activity [21]: Non-toxic
- Activity [22]: Non-toxic
- Activity [23]: Non-toxic
- Activity (Homo sapiens): Active

Source: ChEMBL document CHEMBL2401700, “Discovery of TD-8954, a clinical stage 5-HT(4) receptor agonist with gastrointestinal prokinetic properties” (Bioorg Med Chem Lett, 2013)
